Measurements published in PubChem BioAssay.
“And” between values parts separate entries of the source, which are not always exact repeats. Identical values can stand only once. The source made the active and inactive calls.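 How the source made its calls, unless noted: active means viability at or under a set limit in both replicates, limit being median viability minus 3 SD (cut at about 48% in these data, passing the limit was not always enough); inconclusive means at or under the limit in just one replicate; inactive means at or above the limit in both replicates.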

Key:
[1] = reduced viability of SK-BR-3 breast cancer cells – cell-based, 24 h, human, pilot screen (AID 572;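 active means viability at or below 10% of carrier control in both of two separate runs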;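 further: compound exposure lasted between 18 and 24 h rather than exactly 24 h; 100% = carrier-treated control wells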); conditions: SK-BR-3 viability, CellTiter-Glo luminescence, at 10 µM, stronger effect = lower value
[2] = HUVEC growth inhibition – cell-based, human, primary screen (AID 575;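 active means viability at or below 30% in both replicate assays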;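 further: 100% = median of untreated cell wells with 0.1% DMSO on each plate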); conditions: HUVEC proliferation, CellTiter-Glo luminescence, 72 h; at 10 µM; stronger effect = lower value
Method in brief: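 Timing: 72 h treatment at 37 °C; material: HUVEC primary cells; technique: CellTiter-Glo luminescence measuring cellular ATP; controls: vehicle and MePR control wells; measure: percent of median DMSO-control luminescence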

[3] = H69AR cell proliferation blockers – human, duplicate replicates, primary screen (AID 580); conditions: H69AR lung tumor cells viability, ATP luminescence, 72 h; at 10 µM; stronger effect = lower value;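 further: 100% = mean luminescence of untreated wells and 0% = no signal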
[4] = MRP1 drug-resistance reversers in H69AR cells – cell-based, doxorubicin co-treatment, pilot screen (AID 601;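 active means viability loss from added drug above about 55%, and viability with drug at most 40%, in both replicates, limit read from the data, passing the limit was not always enough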); conditions: CellTiter-Glo, 72 h, at 10 µM; for differential viability (reversal): stronger effect = higher value
[5] = yeast transport mutant growth inhibition pilot in 384-well plates, post-Golgi transport modulator project (AID 636; in the data active means inhibition above about 31%); conditions: absorbance 615 nm, about 18 h, stronger effect = higher value
[6] = growth suppression of yeast trafficking mutant, preliminary HTS, modulators of trafficking downstream of Golgi apparatus project, 1536-format plate, OD 615 nm (AID 637; in the data active means inhibition above about 30%); conditions: yeast transport mutant growth, absorbance 615 nm, 18 h; stronger effect = higher value
[7] = H69AR cells + 2 uM doxorubicin, measured here: viability with 2 uM doxorubicin, stronger effect = lower value
[8] = H69AR cells, compound alone cytotoxicity

| Structure (SMILES) | viability [1] | viability [2] | viability [3] | differential viability (reversal) ([4]; H69AR cells + 2 uM doxorubicin) | viability [4, 7] | viability [4, 8] | inhibition [5] | inhibition [6] |
| --- | --- | --- | --- | --- | --- | --- | --- | --- |
| CCc1noc(C)c1C(=O)NCCc1ccc(OC)c(OC)c1 | 87% (inactive) | 104% (inactive) | 104% (inactive) | 16.7% (inactive) | 87% | 104% | -8.49% (inactive) | 2.58% (inactive) |
| CCOCCn1c(CN2CCC(Cc3ccccc3)CC2)nc2c1c(=O)n(C)c(=O)n2C | 61% (inactive) | 89.7% (inactive) | 87.7% (inactive) | 29.8% (inactive) | 58% | 87.7% | -8.22% (inactive) | 3.55% (inactive) |
| CN(C)C(=O)Oc1cccc([N+](C)(C)C)c1 | 62% (inactive) and 92% (inactive) | 97.5% (inactive) and 92% (inactive) | 94.7% (inactive) and 120% (inactive) | -1.94% (inactive) and 17.4% (inactive) | 96.6% and 103% | 94.7% and 120% | -5.06% (inactive) and -2.21% (inactive) | -4% (inactive) and -5.83% (inactive) |
| O=C(c1cccs1)N(Cc1ccco1)Cc1cc2ccccc2[nH]c1=O | 86% (inactive) | 110% (inactive) | 82.2% (inactive) | -6.47% (inactive) | 88.7% | 82.2% | 4.19% (inactive) | -4.91% (inactive) |
| O=C(Nc1nc(-c2cccs2)cs1)c1cccc(S(=O)(=O)N2CCCCC2)c1 | 194% (inactive) | 67.2% (inactive) | 66.8% (inactive) | -5.37% (inactive) | 72.2% | 66.8% | 3.9% (inactive) | 1.64% (inactive) |
| COc1cc(C(=O)NCC(=O)OCC(=O)c2ccc[nH]2)cc(OC)c1OC | 76% (inactive) | 101% (inactive) | 91.5% (inactive) | -3.86% (inactive) | 95.3% | 91.5% | -4.38% (inactive) | -0.55% (inactive) |
| CN(C)C(=O)CSc1nnc2sc3ccccc3n12 | 71% (inactive) | 105% (inactive) | 89.2% (inactive) | -6.11% (inactive) | 95.3% | 89.2% | -8.63% (inactive) | 1.82% (inactive) |
| O=C(CSc1nc2ccccc2[nH]1)N1CCCCC1 | 106% (inactive) | 102% (inactive) | 92.9% (inactive) | 8.96% (inactive) | 83.9% | 92.9% | -6.44% (inactive) | 5.09% (inactive) |
| O=C(Cn1cnc2c(cnn2-c2ccccc2)c1=O)NCCc1ccccc1 | 102% (inactive) | 91.6% (inactive) | 91.8% (inactive) | 0.99% (inactive) | 90.8% | 91.8% | -4.68% (inactive) | -5.74% (inactive) |
| COc1ccccc1N(CC(=O)NC1CCCC1)C(=O)c1csnn1 | 97% (inactive) | 89.7% (inactive) | 90% (inactive) | 32.5% (inactive) | 57.5% | 90% | -1.47% (inactive) | -8.36% (inactive) |
| CCC(C)(C)n1nnnc1C(c1cc2cc(C)ccc2[nH]c1=O)N1CCCC1 (stereo not given) | 94% (inactive) | 98.7% (inactive) | 98.6% (inactive) | 9.6% (inactive) | 89% | 98.6% | -4.55% (inactive) | 4.26% (inactive) |
| O=c1[nH]c2cc3c(cc2cc1C(c1nnnn1C1CCCCC1)N1CCSCC1)OCCO3 (stereo not given) | 97% (inactive) | 93.1% (inactive) | 98.8% (inactive) | -1.53% (inactive) | 100% | 98.8% | -0.81% (inactive) | 1.45% (inactive) |
| Cc1[nH]nc2c1C(=O)CCC2 | 105% (inactive) | 117% (inactive) | 101% (inactive) | 4.79% (inactive) | 96.3% | 101% | 0.68% (inactive) | -0.18% (inactive) |
| O=C(O)CCC(=O)NC1CCCCC1NC(=O)CCC(=O)O (stereo not given) | 104% (inactive) | 111% (inactive) | 99% (inactive) | 7.37% (inactive) | 91.6% | 99% | -5.47% (inactive) | 0.73% (inactive) |
| COc1ccccc1C(=O)N1CCN(C(=O)COc2cccc(C)c2)CC1 | 101% (inactive) | 113% (inactive) | 88.6% (inactive) | 2.75% (inactive) | 85.9% | 88.6% | -7.84% (inactive) | -0.73% (inactive) |
| O=C(Nc1ccc2oc(=O)ccc2c1)c1cccnc1 | 111% (inactive) | 107% (inactive) | 98.9% (inactive) | 14.6% (inactive) | 84.2% | 98.9% | -4.38% (inactive) | -0.18% (inactive) |
| Cc1cccc(N(CC(=O)Nc2ccc(CC#N)cc2)S(C)(=O)=O)c1 | 108% (inactive) | 105% (inactive) | 97% (inactive) | 10.8% (inactive) | 86.2% | 97% | -10.8% (inactive) | 2.74% (inactive) |
| COC(=O)c1sc(N)c(C(=O)OC)c1COC(=O)C1CC(=O)N(Cc2ccco2)C1 (stereo not given) | 84% (inactive) | 103% (inactive) | 72.8% (inactive) | -6.05% (inactive) | 78.9% | 72.8% | -4.19% (inactive) | -2.18% (inactive) |
| C=CCN=C1SCC(=O)N1S(=O)(=O)c1ccc(C)cc1 | 88% (inactive) | 89.1% (inactive) | 113% (inactive) | 13.6% (inactive) | 99.4% | 113% | -4.73% (inactive) | 1.64% (inactive) |
| CC1(C)CC(=O)C2=C(C1)N(CC1CCCO1)C(=O)C2(O)C(F)(F)F (stereo not given) | 98% (inactive) | 97.5% (inactive) | 101% (inactive) | 3.08% (inactive) | 97.7% | 101% | -5.95% (inactive) | -6.36% (inactive) |
| CC(C)n1nc(C(=O)Nc2nc3ccc(S(C)(=O)=O)cc3s2)c2ccccc2c1=O | 87% (inactive) | 86.1% (inactive) | 67.8% (inactive) | -4.21% (inactive) | 72% | 67.8% | -4.86% (inactive) | 2.73% (inactive) |
| Cc1cc(C)n(CC(=O)NC2CCCCC2)n1 | 113% (inactive) | 114% (inactive) | 98% (inactive) | 12.7% (inactive) | 85.3% | 98% | -8.49% (inactive) | 0.32% (inactive) |
| CC(C)NC(=O)c1ccccc1NC(=O)CCS(=O)(=O)Cc1ccccc1 | 116% (inactive) | 107% (inactive) | 87.7% (inactive) | -1.34% (inactive) | 89.1% | 87.7% | -1.64% (inactive) | 9.82% (inactive) |
| C=CCn1c(SCC#N)nc2c(c1=O)C(C)(C)Cc1ccccc1-2 | 104% (inactive) | 76.2% (inactive) | 78.8% (inactive) | -6.17% (inactive) | 85% | 78.8% | -5.62% (inactive) | 3.71% (inactive) |
| COc1cccc(/C=N/n2c(-c3ccco3)nc3ccccc3c2=O)c1 | 71% (inactive) | 105% (inactive) | 73.2% (inactive) | -12.3% (inactive) | 85.4% | 73.2% | -6.76% (inactive) | 2.36% (inactive) |
